Test results published in the array DNA melting data of Ke et al. (doi:10.1101/2024.01.08.574731).

How the values were obtained:
[1] = melting temperature; fluorescence melt of hairpins on a sequencing array, two-state fit, raised by 9.35 °C to match UV melts; conditions: sodium 0.088 M
Summary of the method: (§1)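 With Cy3 and quencher oligos annealed, library hairpins on a sequenced MiSeq flow cell were imaged for Cy3 fluorescence in 50 mM Na-HEPES pH 8.0, 25 mM NaCl, in 2.5 °C steps up to 60 °C. Melting temperature and folding enthalpy were derived from bootstrapped two-state fits of signals normalised to pre-quench Cy3 and to control constructs. Four replicates were combined by inverse variance, with fitted temperatures raised by 9.35 °C to match UV melts.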

[2] = folding enthalpy; higher = less favourable; fluorescence melt of hairpins on a sequencing array, two-state fit; conditions: sodium 0.088 M
Summary of the method: as §1

Sequence	Tm [1] [°C]	folding enthalpy [2] [kcal/mol]
GATCCTTGAGAGGATC ((((((....))))))	53.6	-42.5
GATCCTTGGGAGGATC ((((((....))))))	53.2	-43.2
GATCCTTGTCAGGATC ((((((....))))))	50.1	-37.6
GATCCTTGTTAGGATC ((((((....))))))	52.8	-34.8
GATCCTTTCTAGGATC ((((((....))))))	53.7	-40.5
GATCCTTTGAGGATC ((((((...))))))	54.2	-33.6
GATCCTTTTAGGATC ((((((...))))))	58.9	-28.8
GATCGAAACATCGATC ((((((....))))))	50	-39.9
GATCGAAAGATCGATC ((((((....))))))	50.2	-19.9
GATCGAAAGTTCGATC ((((((....))))))	50.4	-36.2
GATCGAACACTCGATC ((((((....))))))	48.9	-31
GATCGAACATTCGATC ((((((....))))))	50.7	-38.5
GATCGAACCCTCGATC ((((((....))))))	50.2	-39.5
GATCGAACCTTCGATC ((((((....))))))	53.5	-40.7
GATCGAACGCTCGATC ((((((....))))))	50.7	-40.4
GATCGAACTGTCGATC ((((((....))))))	49.2	-31.1
GATCGAAGGGTCGATC ((((((....))))))	50.6	-31.6
GATCGAATAATCGATC ((((((....))))))	47.6	-30.8
GATCGAATACTCGATC ((((((....))))))	49.9	-37.5
GATCGAATCATCGATC ((((((....))))))	51.9	-35.7
GATCGAATGATCGATC ((((((....))))))	51.7	-19.6
GATCGAATGCTCGATC ((((((....))))))	49.9	-49.6
GATCGAATGTTCGATC ((((((....))))))	52.5	-42.5
GATCGACAAATCGATC ((((((....))))))	48.1	-31.2

Sequence	Tm [1] [°C]	folding enthalpy [2] [kcal/mol]
GATCGACAGGTCGATC ((((((....))))))	60.3	-39.1
GATCGACATTCGATC ((((((...))))))	49.9	-36.1
GATCGACATTTCGATC ((((((....))))))	50.8	-38.6
GATCGACCCATCGATC ((((((....))))))	51.5	-44.4
GATCGACCTGTCGATC ((((((....))))))	65	-40.3
GATCGACCTTTCGATC ((((((....))))))	50.6	-42.9
GATCGACGAAAGTCCATC (((.(((....))).)))	30	-15.5
GATCGACGAAAGTCTATC (((.(((....))).)))	37.1	-26.8
GATCGACGAATCGATC ((((((....))))))	49	-33.7
GATCGACGATTCGATC ((((((....))))))	49.4	-37.1
GATCGACGCATCGATC ((((((....))))))	52.6	-32.6
GATCGACGCCTCGATC ((((((....))))))	51.6	-43.6
GATCGACGTTCGATC ((((((...))))))	50	-40.8
GATCGACTCTCGATC ((((((...))))))	50.9	-40.6
GATCGACTGATCGATC ((((((....))))))	50.9	-30.5
GATCGACTTTTCGATC ((((((....))))))	51.6	-35.1
GATCGAGAATCGATC ((((((...))))))	59.5	-39.8
GATCGAGACTCGATC ((((((...))))))	52.9	-37.1
GATCGAGCATTCGATC ((((((....))))))	58.2	-42.6
GATCGAGCCGTCGATC ((((((....))))))	54.4	-34.8
GATCGAGCTCTCGATC ((((((....))))))	55.2	-39.1
GATCGAGGAAACTTGATC ((((.((....)).))))	44.3	-28.7
GATCGAGGGATCGATC ((((((....))))))	53.4	-34.2
GATCGAGGGCTCGATC ((((((....))))))	53.5	-46.3

Sequence	Tm [1] [°C]	folding enthalpy [2] [kcal/mol]
GATCGAGGGTTCGATC ((((((....))))))	50.9	-36.9
GATCGAGGTTTCGATC ((((((....))))))	53.2	-44.7
GATCGAGTGATCGATC ((((((....))))))	55.3	-40.1
GATCGAGTTATCGATC ((((((....))))))	58.6	-41.7
GATCGATAATTCGATC ((((((....))))))	51.2	-39.6
GATCGATACATCGATC ((((((....))))))	55.9	-46.2
GATCGATACCTCGATC ((((((....))))))	53.1	-35.1
GATCGATACGTCGATC ((((((....))))))	54.5	-38.6
GATCGATACTTCGATC ((((((....))))))	53	-57.9
GATCGATCCATCGATC ((((((....))))))	56.7	-49.1
GATCGATCGCTCGATC ((((((....))))))	52.4	-37.3
GATCGATGAGTCGATC ((((((....))))))	55.5	-41.6
GATCGATGCTCGATC ((((((...))))))	51.8	-37
GATCGATGCTTCGATC ((((((....))))))	54.9	-41.9
GATCGATTAATCGATC ((((((....))))))	55.9	-43.9
GATCGATTAGTCGATC ((((((....))))))	53.2	-54.5
GATCGATTCCTCGATC ((((((....))))))	52.3	-41.2
GATCGATTCTTCGATC ((((((....))))))	56.9	-36.8
GATCGATTTCTCGATC ((((((....))))))	52.5	-36.4
GATCGATTTTTCGATC ((((((....))))))	54.7	-44.3
GATCGCAAAAGCGATC ((((((....))))))	61.9	-29.1
GATCGCAAAGGCGATC ((((((....))))))	63.9	-41.9
GATCGCAACAGCGATC ((((((....))))))	69.1	-35.4
GATCGCACAAGCGATC ((((((....))))))	69.3	-37

Sequence	Tm [1] [°C]	folding enthalpy [2] [kcal/mol]
GATCGCACATGCGATC ((((((....))))))	68.3	-39.8
GATCGCACCAGCGATC ((((((....))))))	69.3	-31.2
GATCGCACCTGCGATC ((((((....))))))	69.2	-32.3
GATCGCACGAAAGTGATC (((..(((....))))))	36.4	-16.3
GATCGCAGAGGCGATC ((((((....))))))	66.8	-35.8
GATCGCAGGGGCGATC ((((((....))))))	67.5	-34.1
GATCGCAGGTGCGATC ((((((....))))))	68.4	-39.8
GATCGCAGTGCGATC ((((((...))))))	67.6	-30.1
GATCGCAGTGGCGATC ((((((....))))))	67.5	-31.5
GATCGCATACGCGATC ((((((....))))))	69.3	-36.1
GATCGCATCGGCGATC ((((((....))))))	68.8	-33.6
GATCGCATGGGCGATC ((((((....))))))	68.5	-40.5
GATCGCATGTGCGATC ((((((....))))))	68.3	-37.8
GATCGCCACCGCGATC ((((((....))))))	67.1	-40.2
GATCGCCAGCGCGATC ((((((....))))))	63.7	-33.3
GATCGCCCACGCGATC ((((((....))))))	68.1	-35
GATCGCCCCGGCGATC ((((((....))))))	69.2	-33
GATCGCCCTTGCGATC ((((((....))))))	66.9	-29.8
GATCGCCTAGCGATC ((((((...))))))	68.6	-30.6
GATCGCCTTCGCGATC ((((((....))))))	68.4	-41
GATCGCGAAAGCGAAATC ((((((....)))..)))	37.2	-9.22
GATCGCGAAAGCGCAATC ((((((....)))..)))	23.1	-7.96
GATCGCGAGCGCGATC ((((((....))))))	67.2	-35.4
